Bioassay records (PubChem BioAssay)
A selection: hits, their analogues and other compounds. The true share with any hit is near 2.6%.
Platelet DG rel: inhibitors of platelet dense granule secretion, primary screen, cell-based, MLPCN, human platelets | inhibition, %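 (compounds screened at 7.5 µM in platelet-rich plasma)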 | AID 1663, 2009 | 300,000 tested, 0.22% active | human platelet-rich plasma, SFLLRN dense granule ATP release, luminescence;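 active = mean replicate score, as percent of positive control, at or above 50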
SENP7 block: SENP7 protease inhibitors, primary screen, biochemical, luminescence, uHTS; Sentrin-specific protease 7 (Homo sapiens), Q9BQF6; recombinant SENP7, Z-RLRGG-aminoluciferin luminescence, 40 min; inhibition, % at 5 µM; 330,000 tested, 1.5% active; AID 434973, 2010;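 active = inhibition above about 50% at the single test dose, limit read from the data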;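 also: plate controls were DMSO with enzyme for no effect and no enzyme buffer wells for full effect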
Target sequence (Q9BQF6 706-1050 limits assumed): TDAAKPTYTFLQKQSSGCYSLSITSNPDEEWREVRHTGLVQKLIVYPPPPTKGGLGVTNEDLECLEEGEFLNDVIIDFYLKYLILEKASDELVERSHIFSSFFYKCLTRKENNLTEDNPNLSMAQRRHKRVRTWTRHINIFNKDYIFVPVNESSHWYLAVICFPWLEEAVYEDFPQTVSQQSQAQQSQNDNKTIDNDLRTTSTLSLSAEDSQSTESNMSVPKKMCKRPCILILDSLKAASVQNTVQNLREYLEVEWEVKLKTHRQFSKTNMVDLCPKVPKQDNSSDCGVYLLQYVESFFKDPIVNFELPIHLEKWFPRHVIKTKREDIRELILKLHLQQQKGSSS
SENP8 block-1: human SENP8 protease inhibitors, primary screen, biochemical, fluorescence, Nedd8 protein substrate, uHTS. 360,000 tested, 0.64% active. Sentrin-specific protease 8 (Homo sapiens), Q96LD8. recombinant SENP8. inhibition, % at 20 µM; in the data active = inhibition mostly above about 40%, no sharp cut-off; inactive = mostly below about 27%
SENP1 FRET inh: human SENP1 catalytic domain inhibitors, primary screen, biochemical, FRET, uHTS. recombinant SENP1 catalytic domain, CyPet-SUMO1-YPet FRET cleavage. 360,000 tested, 0.21% active. inhibition, % at 10 µM;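 active = inhibition at least 30% at 10 µM, raw YFP signal under a set limit, fluorescence ratio 0.5 to 1.5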;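 also: 0% = enzyme with DMSO and 100% = no enzyme wells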
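Compound: 10 µM single point, 0.5% DMSO; Test system: hSENP1 catalytic domain, recombinant; Timing: 50 min reaction at room temperature; Technique: FRET, CFP and YFP emission; Control set: no-enzyme wells low, DMSO-plus-enzyme wells high control.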
SENP8 block-2: SENP8 protease inhibitors, primary screen, biochemical, luminescence | purified SENP8, Z-RLRGG-aminoluciferin cleavage | inhibition, % at 10 µM | 330,000 tested, 1.2% active | AID 2540, 2010; in the data active = inhibition above about 50%
SENP6 block: SENP6 protease inhibitors, primary screen, biochemical, luminescence, uHTS; Sentrin-specific protease 6 (Homo sapiens), Q9GZR1; Recombinant SENP6 catalytic domain, aminoluciferin luminescence; inhibition, % at 10 µM; 330,000 tested, 1.8% active; AID 2599, 2010;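 active = inhibition above about 50% at the single tested dose, limit read from the data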;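 also: plate controls were DMSO wells with enzyme for no effect and DMSO wells lacking enzyme for full effect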
An asterisk follows results filed as active.

Results for O=C1C(=Cc2ccccn2)CCc2ccccc21 ?
SENP8 block-1: 4; SENP1 FRET inh: 1

Results for O=[N+]([O-])c1cc(N=Nc2ccc3ccccc3c2)ccc1O ?
Platelet DG rel: 55*; SENP8 block-1: 36; SENP1 FRET inh: 6

Results for O=C1N/C(=N\c2ccccn2)SC1Cc1ccccc1Cl (stereo unspecified) ?
Platelet DG rel: 2; SENP7 block: 15; SENP8 block-1: 8; SENP1 FRET inh: 1; SENP8 block-2: -4; SENP6 block: -5

Results for Nc1n[nH]c(N)c1N=Nc1ccc(F)cc1 ?
Platelet DG rel: -5; SENP7 block: 6; SENP8 block-1: 41*; SENP1 FRET inh: -1; SENP8 block-2: -5; SENP6 block: 15

What do the screens show for `COc1ccc2cc(S(=O)(=O)NCc3cccnc3)ccc2c1`?
Platelet DG rel: 1; SENP7 block: 3; SENP8 block-1: 4; SENP1 FRET inh: 0; SENP8 block-2: 5; SENP6 block: 5

Results for C[C@]12CC[C@@H]3c4cc(O)c(O)cc4CC[C@H]3[C@@H]1CC[C@@H]2O ?
Platelet DG rel: -3; SENP7 block: 11; SENP8 block-1: 41*; SENP1 FRET inh: 1; SENP8 block-2: -4; SENP6 block: 1

How did O=C(OCCCCN1C(=O)c2ccccc2C1=O)c1ccc(S(=O)(=O)N2CCCC2)cc1 do in these assays?
Platelet DG rel: 58*; SENP7 block: -4; SENP8 block-1: 21; SENP1 FRET inh: 1; SENP8 block-2: -2; SENP6 block: -8

How did C=CCN(c1ccc(C(=O)NCCN2CCOCC2)cc1)S(C)(=O)=O do in these assays?
Platelet DG rel: 3; SENP7 block: -1; SENP8 block-1: 16; SENP1 FRET inh: 1; SENP8 block-2: -6; SENP6 block: 2

Results for CC(=O)N1C[C@H]2CON(C)[C@H]2C[C@H]1c1cccc(-c2ccccc2C)c1 ?
SENP8 block-1: 14; SENP1 FRET inh: 1

Results for Cc1cc(N=Nc2ccc(Cl)cc2)cc(CN2CCCC2)c1O ?
Platelet DG rel: 2; SENP7 block: -11; SENP8 block-1: 43*; SENP1 FRET inh: 6; SENP8 block-2: -7; SENP6 block: -6

What do the screens show for `CC(C)C(NS(=O)(=O)c1ccc2c(c1)C(C)(C)C(=O)N2C)C(=O)NCc1ccccc1Cl` (stereo unspecified)?
Platelet DG rel: -13; SENP7 block: -1; SENP8 block-1: 8; SENP1 FRET inh: 0; SENP8 block-2: -3; SENP6 block: -3

How did COC(=O)c1cc(C)sc1NC(=O)C1CC(=O)NN1Cc1ccccc1 (stereo unspecified) do in these assays?
Platelet DG rel: 5; SENP7 block: 2; SENP8 block-1: 2; SENP1 FRET inh: 2; SENP8 block-2: -5; SENP6 block: 11

How did COc1ccc(NC(=O)Nc2ccc3nc([C@@H]4O[C@H](CO)[C@@H](O)[C@H](O)[C@H]4O)[nH]c3c2)cc1OC1CCCC1 do in these assays?
SENP8 block-1: 6; SENP1 FRET inh: 0

How did Cc1cccc(C)c1-n1nnnc1C1(C)CCC(=O)N1Cc1cccnc1 (stereo unspecified) do in these assays?
SENP8 block-1: 8; SENP1 FRET inh: 4

How did CCOC(=O)c1cc2cc([N+](=O)[O-])ccc2oc1=O do in these assays?
Platelet DG rel: 59*; SENP7 block: 1; SENP8 block-1: 28; SENP1 FRET inh: 2; SENP8 block-2: -8; SENP6 block: -11

How did O=c1oc(Nc2ccc(F)cc2)nc2ccccc12 do in these assays?
Platelet DG rel: 70*; SENP7 block: 4; SENP8 block-1: -267; SENP1 FRET inh: 1; SENP8 block-2: 5; SENP6 block: 28

What do the screens show for `Cn1c(=O)c(C(=O)Nc2ccccn2)c(O)c2ccccc21`?
Platelet DG rel: 11; SENP7 block: 75*; SENP8 block-1: -188; SENP1 FRET inh: 0; SENP8 block-2: 36; SENP6 block: -5
